Measurements reported in ChEMBL document CHEMBL3593175, “Bicyclic [3.3.0]-Octahydrocyclopenta[c]pyrrolo Antagonists of Retinol Binding Protein 4: Potential Treatment of Atrophic Age-Related Macular Degeneration and Stargardt Disease” (J Med Chem, 2015).
One block for each compound: values may come before it.

Legend:
[1] = target: T1, Retinol-binding protein 4 (Homo sapiens, UniProt P02753); assay: Displacement of [3H]-retinol from RBP4 (unknown origin) by scintillation proximity assay
[2] = target: T1, Retinol-binding protein 4; assay: Inhibition of retinol-induced interaction of bacterially expressed MBP-tagged RBP4 (unknown origin) with Eu3+ cryptate labeled TTR by HTRF assay
[3] = Metabolic stability in human liver microsomes assessed as compound remaining at 10 uM after 30 mins; format: ADME; details: read-out: Stability
[4] = Metabolic stability in rat liver microsomes assessed as compound remaining at 10 uM after 30 mins; format: ADME; details: read-out: Stability
Liver microsome [5] = assay: Intrinsic clearance in human liver microsomes; format: ADME
Liver microsome [6] = assay: Intrinsic clearance in rat liver microsomes; format: ADME
Liver = assay: Intrinsic clearance in mouse liver microsomes; format: ADME
[7] = Intrinsic clearance in cynomolgus monkey liver microsomes; format: ADME, Macaca fascicularis
Cytochrome P450 2C9 = Cytochrome P450 2C9 (Homo sapiens, UniProt P11712); assay: Inhibition of CYP2C9 (unknown origin)
Cytochrome P450 2C19 = Cytochrome P450 2C19 (Homo sapiens, UniProt P33261); assay: Inhibition of CYP2C19 (unknown origin); format: ADME
Cytochrome P450 2D6 = Cytochrome P450 2D6 (Homo sapiens, UniProt P10635); assay: Inhibition of CYP2D6 (unknown origin); format: ADME
Cytochrome P450 3A4 = Cytochrome P450 3A4 (Homo sapiens, UniProt P08684); assay: Inhibition of CYP3A4 (unknown origin); format: ADME
[8] = target: Voltage-gated inwardly rectifying potassium channel KCNH2 (Homo sapiens, UniProt Q12809); assay: Inhibition of human ERG expressed in HEK293 cells by patch clamp assay; format: cell-based
Plasma [9] = assay: Protein binding in rat plasma; format: ADME, cell-free
MDCK [10] = assay: Apparent permeability across apical to basolateral side in MDCK cells expressing MDR1; format: ADME, cell-based, Canis lupus familiaris; details: dog
MDCK [11] = assay: Apparent permeability across basolateral to apical side in MDCK cells expressing MDR1; format: ADME, cell-based, Canis lupus familiaris; details: dog
[12] = target: T2, Nuclear receptor subfamily 1 group I member 2 (Homo sapiens, UniProt O75469); assay: Activation of human PXR; format: ADME
T2 sequence (O75469 whole entry): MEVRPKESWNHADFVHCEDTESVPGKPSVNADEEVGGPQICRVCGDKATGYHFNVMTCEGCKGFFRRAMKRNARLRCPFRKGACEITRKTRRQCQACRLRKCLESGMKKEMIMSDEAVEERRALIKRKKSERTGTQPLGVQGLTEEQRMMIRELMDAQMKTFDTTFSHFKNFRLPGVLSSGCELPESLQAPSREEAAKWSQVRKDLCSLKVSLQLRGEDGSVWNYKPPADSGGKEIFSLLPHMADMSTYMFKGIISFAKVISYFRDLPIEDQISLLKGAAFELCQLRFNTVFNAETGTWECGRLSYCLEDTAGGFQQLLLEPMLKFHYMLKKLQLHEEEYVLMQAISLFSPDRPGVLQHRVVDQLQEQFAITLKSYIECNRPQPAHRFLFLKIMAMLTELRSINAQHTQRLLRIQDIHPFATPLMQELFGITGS

[13] = Kinetic solubility in phosphate buffered saline at pH 7.4; format: physicochemical; details: buffer
Plasma [14] = assay: Initial plasma concentration in Sprague-Dawley rat at 2 mg/kg, iv by HPLC/MS/MS method; format: ADME, organism-based; details: in vivo
In short: (§1)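 Male Sprague Dawley rats, 3 per group, single dose: 2.0 mg/kg IV tail vein (0.4 mg/mL, 5 mL/kg; 3% DMA/45% PEG300/12% ethanol/40% sterile water) or 5.0 mg/kg oral gavage (0.5 mg/mL, 10 mL/kg; 2% Tween 80 in 0.9% saline). Plasma sampled pre-dose to 48 h, assayed by HPLC/MS/MS. Non-compartmental analysis; AUC by log/linear (IV) or linear up/log down trapezoidal (PO).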

Rattus norvegicus [15] = assay: Plasma clearance in Sprague-Dawley rat at 2 mg/kg, iv by HPLC/MS/MS method; format: ADME, organism-based; details: in vivo; in short: as §1
Rattus norvegicus [16] = assay: Apparent terminal half life in Sprague-Dawley rat at 2 mg/kg, iv by HPLC/MS/MS method; format: ADME, organism-based; details: in vivo; in short: as §1
Rattus norvegicus [17] = assay: Volume of distribution at steady state in Sprague-Dawley rat at 2 mg/kg, iv by HPLC/MS/MS method; format: ADME, organism-based; details: in vivo; in short: as §1
Rattus norvegicus [18] = assay: AUClast in Sprague-Dawley rat at 2 mg/kg, iv by HPLC/MS/MS method; format: ADME, organism-based; parameters: dose 2 mg/kg, time 0 - last, route intravenous; details: in vivo; in short: as §1
Rattus norvegicus [19] = assay: AUC (0 to infinity) in Sprague-Dawley rat at 2 mg/kg, iv by HPLC/MS/MS method; format: ADME, organism-based; parameters: dose 2 mg/kg, route intravenous, time infinity; details: in vivo; in short: as §1
Rattus norvegicus [20] = assay: Cmax in Sprague-Dawley rat at 5 mg/kg, po by HPLC/MS/MS method; format: ADME, organism-based; parameters: dose 5 mg/kg, route oral; details: in vivo; in short: as §1
Rattus norvegicus [21] = assay: Tmax in Sprague-Dawley rat at 5 mg/kg, po by HPLC/MS/MS method; format: ADME, organism-based; details: in vivo; in short: as §1
Rattus norvegicus [22] = assay: Apparent terminal half life in Sprague-Dawley rat at 5 mg/kg, po by HPLC/MS/MS method; format: ADME, organism-based; details: in vivo; in short: as §1
Rattus norvegicus [23] = assay: AUClast in Sprague-Dawley rat at 5 mg/kg, po by HPLC/MS/MS method; format: ADME, organism-based; parameters: dose 5 mg/kg, time 0 - last, route oral; details: in vivo; in short: as §1
Rattus norvegicus [24] = assay: AUC (0 to infinity) in Sprague-Dawley rat at 5 mg/kg, po by HPLC/MS/MS method; format: ADME, organism-based; parameters: dose 5 mg/kg, time infinity, route oral; details: in vivo; in short: as §1
Rattus norvegicus [25] = assay: Oral bioavailability in Sprague-Dawley rat at 5 mg/kg by HPLC/MS/MS method; format: ADME, organism-based; details: in vivo; in short: as §1
[26] = Plasma concentration in Sprague-Dawley rat at 5 mg/kg, po measured at 48 hrs post dose on day 1 by HPLC/MS/MS method; format: ADME, organism-based
In short: (§2)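 Male Sprague Dawley rats (n=3) were given one 5 mg/kg oral gavage dose (1.0 mg/mL) on Day 1 in 2% Tween 80 in 0.9% saline. Plasma was sampled pre-dose and at 0.25–48 h and measured by HPLC/MS/MS. Non-compartmental analysis: Cmax and Tmax taken directly from the data; half-life from terminal regression over at least three non-zero points after Tmax.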

[27] = Plasma concentration in Sprague-Dawley rat at 5 mg/kg, po qd administered for 7 days measured at 4 hrs post dose on day 7 by HPLC/MS/MS method; format: ADME, organism-based
In short: (§3)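 Male Sprague Dawley rats (n=3) were dosed orally by gavage at 5 mg/kg (1.0 mg/mL) once daily on Days 1–7, with a vehicle group run in parallel. Plasma was taken pre-dose on Days 1–6, then pre-dose and at 0.25–48 h on Day 7, and analysed by HPLC/MS/MS. Non-compartmental PK; terminal half-life needed at least three non-zero points after Tmax.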

[28] = Plasma concentration in Sprague-Dawley rat at 5 mg/kg, po qd administered for 7 days measured at 48 hrs post dose on day 7 by HPLC/MS/MS method; format: ADME, organism-based; in short: as §3
[29] = Plasma concentration in Sprague-Dawley rat at 5 mg/kg, po qd administered for 7 days measured on day 7 prior to administration of last dose by HPLC/MS/MS method; format: ADME, organism-based; in short: as §3
Rattus norvegicus [30] = assay: Cmax in Sprague-Dawley rat at 5 mg/kg, po measured on day 1 by HPLC/MS/MS method; format: ADME, organism-based; parameters: dose 5 mg/kg, route oral; details: in vivo; in short: as §2
Rattus norvegicus [31] = assay: Tmax in Sprague-Dawley rat at 5 mg/kg, po measured on day 1 by HPLC/MS/MS method; format: ADME, organism-based; details: in vivo; in short: as §2
Rattus norvegicus [32] = assay: Elimination half life in Sprague-Dawley rat at 5 mg/kg, po measured on day 1 by HPLC/MS/MS method; format: ADME, organism-based; details: in vivo; in short: as §2
Rattus norvegicus [33] = assay: AUClast in Sprague-Dawley rat at 5 mg/kg, po measured on day 1 by HPLC/MS/MS method; format: ADME, organism-based; parameters: dose 5 mg/kg, time 0 - last, route oral; details: in vivo; in short: as §2
Rattus norvegicus [34] = assay: Cmax in Sprague-Dawley rat at 5 mg/kg, po qd administered for 7 days measured on day 7 post last dose by HPLC/MS/MS method; format: ADME, organism-based; parameters: dose 5 mg/kg, route oral; details: in vivo, 168 h; in short: as §3
Rattus norvegicus [35] = assay: Tmax in Sprague-Dawley rat at 5 mg/kg, po qd administered for 7 days measured on day 7 post last dose by HPLC/MS/MS method; format: ADME, organism-based; details: in vivo, 168 h; in short: as §3
Rattus norvegicus [36] = assay: Elimination half life in Sprague-Dawley rat at 5 mg/kg, po qd administered for 7 days measured on day 7 post last dose by HPLC/MS/MS method; format: ADME, organism-based; details: in vivo, 168 h; in short: as §3
Rattus norvegicus [37] = assay: AUClast in Sprague-Dawley rat at 5 mg/kg, po qd administered for 7 days measured on day 7 post last dose by HPLC/MS/MS method; format: ADME, organism-based; parameters: dose 5 mg/kg, route oral, time 0 - last; details: in vivo, 168 h; in short: as §3
Rattus norvegicus [38] = assay: Decrease in RBP4 level in Sprague-Dawley rat plasma at 5 mg/kg, po relative to vehicle-treated control; format: functional; parameters: scale not given: the % may be the effect or the level left
In short: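 Male Sprague-Dawley rats were dosed by oral gavage at 10 mL/kg, with 2% Tween 80 in 0.9% saline as vehicle, […]. A vehicle-dosed group served as control. Whole blood was clotted for 30 min at room temperature, then centrifuged at 2000g for 15 min at 4°C to give serum. Serum RBP4 was measured by dual ELISA.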

Rattus norvegicus [39] = assay: Decrease in RBP4 level in Sprague-Dawley rat plasma at 5 mg/kg, po qd administered for 7 days measured on day 7 post last dose relative to vehicle-treated control; format: functional; parameters: scale not given: the % may be the effect or the level left
In short: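 Male Sprague Dawley rats received 5 mg/kg or vehicle by oral gavage once daily for 7 days, 3 per group. Whole blood clotted 30 min at room temperature, then was centrifuged at 2000g for 15 min at 4°C. Serum RBP4 was measured by dual ELISA kit per the manufacturer's instructions.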

Sequence of Cytochrome P450 2D6 (P10635 whole entry): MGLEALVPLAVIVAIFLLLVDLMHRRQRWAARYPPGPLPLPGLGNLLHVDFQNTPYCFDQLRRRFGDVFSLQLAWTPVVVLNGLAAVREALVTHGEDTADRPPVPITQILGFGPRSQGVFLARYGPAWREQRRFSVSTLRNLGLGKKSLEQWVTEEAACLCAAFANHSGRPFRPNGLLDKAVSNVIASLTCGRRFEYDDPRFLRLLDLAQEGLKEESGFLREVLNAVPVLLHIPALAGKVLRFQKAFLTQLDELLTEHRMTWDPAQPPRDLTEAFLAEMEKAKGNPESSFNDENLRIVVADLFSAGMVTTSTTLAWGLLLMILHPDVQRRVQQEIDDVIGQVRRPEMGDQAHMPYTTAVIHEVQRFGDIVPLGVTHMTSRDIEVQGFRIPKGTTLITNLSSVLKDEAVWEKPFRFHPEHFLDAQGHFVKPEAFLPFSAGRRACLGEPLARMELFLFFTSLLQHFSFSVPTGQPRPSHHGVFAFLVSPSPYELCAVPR
Sequence of Cytochrome P450 2C19 (P33261 whole entry): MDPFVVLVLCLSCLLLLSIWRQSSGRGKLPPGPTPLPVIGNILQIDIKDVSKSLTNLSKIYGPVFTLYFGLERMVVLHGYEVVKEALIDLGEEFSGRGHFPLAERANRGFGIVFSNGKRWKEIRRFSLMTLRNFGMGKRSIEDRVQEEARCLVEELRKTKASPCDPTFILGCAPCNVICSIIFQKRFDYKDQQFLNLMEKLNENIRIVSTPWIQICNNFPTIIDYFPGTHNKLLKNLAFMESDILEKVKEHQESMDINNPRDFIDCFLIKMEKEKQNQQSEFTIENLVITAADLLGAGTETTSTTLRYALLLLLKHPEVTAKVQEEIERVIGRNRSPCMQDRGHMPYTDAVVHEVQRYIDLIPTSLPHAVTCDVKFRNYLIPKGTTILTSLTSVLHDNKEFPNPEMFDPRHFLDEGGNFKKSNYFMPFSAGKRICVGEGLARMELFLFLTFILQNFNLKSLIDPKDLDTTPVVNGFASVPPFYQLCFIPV
Sequence of Cytochrome P450 3A4 (P08684 whole entry): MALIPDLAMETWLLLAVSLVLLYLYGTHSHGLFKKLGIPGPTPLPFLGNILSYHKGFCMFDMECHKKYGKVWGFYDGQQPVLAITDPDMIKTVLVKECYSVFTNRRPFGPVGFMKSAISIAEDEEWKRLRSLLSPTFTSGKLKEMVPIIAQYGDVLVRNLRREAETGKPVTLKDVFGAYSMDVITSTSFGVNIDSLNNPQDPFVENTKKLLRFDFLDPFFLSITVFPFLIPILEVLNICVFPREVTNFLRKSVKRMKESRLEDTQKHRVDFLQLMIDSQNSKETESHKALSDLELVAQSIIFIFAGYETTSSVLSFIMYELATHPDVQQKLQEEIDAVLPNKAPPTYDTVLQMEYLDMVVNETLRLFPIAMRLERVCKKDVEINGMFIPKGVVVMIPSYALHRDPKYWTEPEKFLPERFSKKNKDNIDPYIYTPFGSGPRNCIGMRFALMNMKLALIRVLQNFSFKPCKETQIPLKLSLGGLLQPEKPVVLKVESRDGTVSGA
Sequence of Cytochrome P450 2C9 (P11712 whole entry): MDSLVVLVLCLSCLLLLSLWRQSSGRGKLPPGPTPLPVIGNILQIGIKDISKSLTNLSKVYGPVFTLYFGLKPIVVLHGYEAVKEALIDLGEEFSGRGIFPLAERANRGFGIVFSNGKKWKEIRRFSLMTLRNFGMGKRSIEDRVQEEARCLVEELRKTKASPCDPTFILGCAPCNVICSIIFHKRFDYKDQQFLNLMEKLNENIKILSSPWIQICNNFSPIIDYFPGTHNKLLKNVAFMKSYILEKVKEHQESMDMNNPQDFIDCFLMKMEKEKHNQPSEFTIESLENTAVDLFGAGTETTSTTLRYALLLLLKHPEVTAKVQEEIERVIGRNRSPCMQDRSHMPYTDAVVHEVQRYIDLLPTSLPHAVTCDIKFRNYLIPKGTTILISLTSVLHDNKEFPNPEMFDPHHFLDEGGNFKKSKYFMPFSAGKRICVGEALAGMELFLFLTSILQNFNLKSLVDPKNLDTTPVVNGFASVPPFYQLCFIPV
Sequence of Voltage-gated inwardly rectifying potassium channel KCNH2 (Q12809 whole entry): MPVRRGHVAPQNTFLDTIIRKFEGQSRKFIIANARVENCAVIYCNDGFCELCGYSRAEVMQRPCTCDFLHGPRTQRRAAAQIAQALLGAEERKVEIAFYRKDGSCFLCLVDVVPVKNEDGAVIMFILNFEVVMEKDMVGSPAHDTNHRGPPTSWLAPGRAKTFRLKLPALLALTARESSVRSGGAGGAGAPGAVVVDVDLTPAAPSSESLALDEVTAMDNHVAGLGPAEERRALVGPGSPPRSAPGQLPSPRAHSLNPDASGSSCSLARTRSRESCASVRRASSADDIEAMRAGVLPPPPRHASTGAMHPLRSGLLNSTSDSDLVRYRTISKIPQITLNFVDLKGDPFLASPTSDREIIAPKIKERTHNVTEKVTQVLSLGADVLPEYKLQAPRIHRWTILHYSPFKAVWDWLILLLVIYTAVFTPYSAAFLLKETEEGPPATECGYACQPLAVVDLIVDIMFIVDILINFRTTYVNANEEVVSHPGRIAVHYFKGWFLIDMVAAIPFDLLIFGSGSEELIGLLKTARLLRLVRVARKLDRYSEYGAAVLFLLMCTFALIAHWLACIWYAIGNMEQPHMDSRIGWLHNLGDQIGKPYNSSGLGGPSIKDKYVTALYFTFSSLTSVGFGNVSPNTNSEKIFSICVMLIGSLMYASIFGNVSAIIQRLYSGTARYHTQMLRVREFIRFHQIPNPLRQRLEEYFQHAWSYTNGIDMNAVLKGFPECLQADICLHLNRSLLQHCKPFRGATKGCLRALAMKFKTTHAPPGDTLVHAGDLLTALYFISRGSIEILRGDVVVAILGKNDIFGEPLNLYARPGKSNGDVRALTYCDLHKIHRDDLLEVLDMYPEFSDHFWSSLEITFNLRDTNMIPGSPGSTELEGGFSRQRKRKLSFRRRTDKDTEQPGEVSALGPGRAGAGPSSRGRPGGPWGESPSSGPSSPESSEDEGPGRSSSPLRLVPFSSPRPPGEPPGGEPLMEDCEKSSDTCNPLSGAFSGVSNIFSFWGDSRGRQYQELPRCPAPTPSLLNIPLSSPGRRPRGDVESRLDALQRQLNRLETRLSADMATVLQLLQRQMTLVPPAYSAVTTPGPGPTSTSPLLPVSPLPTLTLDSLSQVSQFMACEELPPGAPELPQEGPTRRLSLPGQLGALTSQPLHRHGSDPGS

IC50 [1]: 0.0063 µM
IC50 [2]: 0.1 µM
remaining at 0.5 h, 10 µM [3]: 0.2%
remaining at 0.5 h, 10 µM [4]: 9.8%
Compound: COC(=O)c1cc(C)nc(N2C[C@H]3C[C@@H](c4ccccc4C(F)(F)F)C[C@H]3C2)n1

Compound: Cc1cc(C(=O)O)nc(N2C[C@H]3C[C@@H](c4ccccc4C(F)(F)F)C[C@H]3C2)n1
remaining at 0.5 h, 10 µM [3]: 94%
remaining at 0.5 h, 10 µM [4]: 93%
CLH (Liver microsome [5]): < 0.7 microL/ml/min
CLH (Liver microsome [6]): < 0.7 microL/ml/min
CLH (Liver): < 0.7 microL/ml/min
CLH [7]: 0.7 microL/ml/min
IC50 (Cytochrome P450 2C9): > 34 µM
IC50 (Cytochrome P450 2C19): > 34 µM
IC50 (Cytochrome P450 2D6): > 34 µM
IC50 (Cytochrome P450 3A4): > 34 µM
IC50 [8]: > 30 µM
PPB (Plasma [9]): 99.4%
Papp (MDCK [10]): 74.7 ×10⁻⁶ cm/s
Papp (MDCK [11]): 82.2 ×10⁻⁶ cm/s
Activity [12]: Not Active
Kinetic_solubility [13]: > 100 µM
C0 (Plasma [14]): 58.6 µM
CL (Rattus norvegicus [15]): 5.06 mL/h/kg
betat1/2(app) (Rattus norvegicus [16]): 22 h
Vdss (Rattus norvegicus [17]): 0.156 L/kg
AUClast (Rattus norvegicus [18]): 795 µM·h
AUC (Rattus norvegicus [19]): 1017 µM·h
Cmax (Rattus norvegicus [20]): 62.2 µM
Tmax (Rattus norvegicus [21]): 2.67 h
betat1/2(app) (Rattus norvegicus [22]): 38.8 h
AUClast (Rattus norvegicus [23]): 2011 µM·h
AUC (Rattus norvegicus [24]): 3636 µM·h
F (Rattus norvegicus [25]): 143%
concentration at 48 h [26]: 20 µM
concentration at 4 h [27]: 179 µM
concentration at 48 h [28]: 97.1 µM
concentration at 168 h [29]: 148 µM
Cmax (Rattus norvegicus [30]): 66.5 µM
Tmax (Rattus norvegicus [31]): 2.75 h
beta t1/2 (Rattus norvegicus [32]): 31.9 h
AUClast (Rattus norvegicus [33]): 1695 µM·h
Cmax (Rattus norvegicus [34]): 183 µM
Tmax (Rattus norvegicus [35]): 2.17 h
beta t1/2 (Rattus norvegicus [36]): 49.4 h
AUClast (Rattus norvegicus [37]): 6380 ng·h/mL
Activity (Rattus norvegicus [38]): 85%
Activity (Rattus norvegicus [39]): 95%
